In the library only some 0.74% were active in any assay of this set; here they are far more common.
ASAP1 inh: inhibitors of human ASAP1 ArfGAP activity; 0.19% of 360,000 active; ASAP1-stimulated ARF1 GTP hydrolysis, GDP FP detection; Q9ULH1; inhibition, % at 16.5 µM; in the data active = inhibition above about 25%;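 note: 0% = vehicle with enzyme and substrate and 100% = no enzyme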
Target sequence (Q9ULH1 325-724 limits assumed): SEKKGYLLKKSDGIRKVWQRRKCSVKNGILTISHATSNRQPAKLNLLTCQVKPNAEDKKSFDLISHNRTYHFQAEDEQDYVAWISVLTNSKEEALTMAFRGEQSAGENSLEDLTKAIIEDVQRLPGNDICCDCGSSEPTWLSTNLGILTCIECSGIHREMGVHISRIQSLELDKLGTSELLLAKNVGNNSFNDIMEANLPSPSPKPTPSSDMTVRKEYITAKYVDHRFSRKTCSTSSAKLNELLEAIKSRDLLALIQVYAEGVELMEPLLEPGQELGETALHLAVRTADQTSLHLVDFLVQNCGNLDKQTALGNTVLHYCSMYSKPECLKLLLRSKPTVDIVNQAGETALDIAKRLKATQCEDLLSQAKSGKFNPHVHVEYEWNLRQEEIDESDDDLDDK
Tn7 DDE FP: inhibitors of Tn7 peptide binding to human fibrin DD(E); inhibition, % at 8.3 µM; FP displacement of FITC-Tn7 peptide from fibrin DD(E); 0% = median of compound wells per plate; AID 720508; 0.13% of 370,000 active;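 active = inhibition above the mean of compounds falling within the control limits plus 3 SD of them, cut at about 14% in these data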;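 note: 0% = plate median of compound wells and 100% = 10 µM Aha-Tn7 peptide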
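assay system = human clot-derived fibrin DD(E) complex | quantity = Fibrin-DD(E) at 2 µM final | timing = 10 min preincubation, 3 h with tracer, room temperature | signal = fluorescence polarization | measure = percent inhibition | benchmarks = high control wells with 10 µM unlabelled Aha-Tn7 peptide (full inhibition) | replicates = singlicate testing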
ARFGAP1 inh: rat ARFGAP1 inhibition. Q62848. Arfgap1-stimulated ARF1 GTP hydrolysis, GDP FP detection. inhibition, % at 16.5 µM. 0.26% of 360,000 active. AID 651572;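 active = inhibition above a per-plate limit, mean inhibition of low control wells plus 3 SD, cut at about 25% in these data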;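 note: 0% = DMSO wells with enzyme and 100% = wells lacking Arfgap1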
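Material: truncated rat Arfgap1 GAP domain; Incubation: compound-enzyme preincubation 20 min, reaction 120 min, detection 60 min, 25 °C; Read-out: percent inhibition of Arfgap1-stimulated GTP hydrolysis; Technique: FP, GDP Alexa 633 tracer displaced from anti-GDP antibody, 620/688 nm; Controls: No-Arfgap1 wells (100%) versus DMSO full-reaction wells (0%); Replication: single well per compound.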
DDE Tn6 FP inh: DD(E)-Tn6 binding inhibition, primary FP screen. 0.21% of 370,000 active. Fibrin DD(E) TRITC-Tn6 fluorescence polarization displacement. P02675. inhibition, % at 8.3 µM;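 active = inhibition above a per-campaign cutoff: mean of compounds within control limits plus 3 SD, cut at about 15% in these data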;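 note: 0% = median of all compound wells on the plate and 100% = blocking peptide control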
DDE Tn7 confirm: DD(E)-Tn7 binding inhibition, FP confirmation. shares compounds with Tn7 DDE FP. FP displacement of TRITC-Tn7 peptide from DD(E); 0% set at plate's compound-well median. inhibition, % at 8.3 µM. 5% of 460 active. AID 720628;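 active = inhibition above the campaign cutoff, the mean of compounds within control limits plus 3 SD, cut at about 14% in these data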;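 note: 100% = median FP of high control wells holding Aha-Tn7 inhibitor peptide; displacers lower polarization since freed probe rises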
Tn7 DDE ctr: counter-screen hit for Tn7 peptide-fibrin DD(E) binding disruption; shares compounds with Tn7 DDE FP; TRITC-Tn7 probe displacement, fluorescence polarization; 3% of 460 active; inhibition, % at 8.3 µM;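 active = inhibition above the cutoff, the mean of compounds lying between the control bounds plus 3 SD of those compounds, cut at about 17% in these data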;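 note: 0% = median of compound sample wells and 100% = excess unlabeled Aha-Tn7 peptide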
* marks the source's active call; other numbers are inactive results; nt = no result shown.

SMILES | ASAP1 inh | Tn7 DDE FP | ARFGAP1 inh | DDE Tn6 FP inh | DDE Tn7 confirm | Tn7 DDE ctr
CC1=C(C(=O)OC(C)C)C(c2ccc3c(c2)OCO3)NC(=O)N1 (stereo unspecified) | -3 | 16* | 0 | -6 | 3 | -1
COc1ccc(NC(=O)COC(=O)c2c3c(nc4ccccc24)CCCC3)cc1 | -15 | -4 | 24 | -14 | nt | nt
Cc1cccc(NC(=O)CSc2nnnn2-c2ccc3c(c2)OCCO3)n1 | 0 | 15* | 1 | -6 | 1 | 1
COC(=O)CCCn1cc(CN2CC=CS2(=O)=O)nn1 | nt | 2 | nt | -1 | nt | nt
Cc1ccc(-n2c(SCC(=O)Nc3ccc(S(=O)(=O)Nc4cc(C)nc(C)n4)cc3)nnc2-c2ccc(C(C)(C)C)cc2)cc1 | nt | -4 | nt | 1 | nt | nt
OCCOCCn1c(C(CO)Nc2nc(-c3ccccc3Br)cs2)nc2ccccc21 (stereo unspecified) | 6 | 14* | -6 | 4 | 4 | 5
Cc1ccc(NC(=S)N/N=C/c2c(C)nn(-c3ccccc3)c2N2CCCC2)cc1 | 7 | -3 | 4 | -4 | nt | nt
Cc1ccc(N2C(=O)c3cccc4c(N)ccc(c34)C2=O)c2cccnc12 | 0 | 19* | 20 | 0 | -33 | 5
Cc1c(O)nc2ccccn2c1=O | -10 | 14* | -3 | 13 | 1 | -3
O=C(c1ccccc1)N1CCSc2sccc2C1=O | -4 | 15* | 0 | 9 | 5 | -5
Cc1noc(C)c1S(=O)(=O)Nc1ccc2c(c1)C(=O)N([C@@H](C)CO)C[C@H](C)[C@@H](CN(C)Cc1ccc(C(F)(F)F)cc1)OCCCC[C@H](C)O2 | 15 | 14* | -7 | -4 | 3 | 2
COC(=O)[C@]1(CNS(=O)(=O)C2CC2)CC(=O)N(C)[C@@H]1c1ccccc1 | nt | 0 | nt | 7 | nt | nt
COc1ccc(N2C(=O)NC3CC2(C)Oc2ccccc23)cc1 (stereo unspecified) | -13 | 16* | -9 | -4 | 1 | 3
Cc1ccc(S(=O)(=O)C(C#N)c2nc3ccccc3nc2N2CCCC2)cc1 (stereo unspecified) | 9 | 16* | -3 | 1 | 3 | 2
CCN1CCN(c2nc3ccccc3nc2C(C#N)S(=O)(=O)c2ccc(C)cc2)CC1 (stereo unspecified) | -2 | -1 | -8 | -1 | nt | nt
O=C1C[C@H](c2ccc3ccccc3c2)N=C2N1/C(=C\c1ccccc1)[C@@H](c1ccccc1C(F)(F)F)N2Cc1ccc2c(c1)OCO2 | nt | 1 | nt | 8 | nt | nt
CCN1Cc2nnn(Cc3ccc(C)cc3)c2-c2ccccc2S1(=O)=O | nt | 10 | nt | 12 | nt | nt
Cc1ccccc1Cn1cc(CN2[C@@H](CC(C)C)COc3cccc(F)c3S2(=O)=O)nn1 | nt | -4 | nt | 5 | nt | nt
C=CCNC(=O)N1CCC(c2nc3ccc(Cl)cc3[nH]2)CC1 | nt | -7 | nt | -4 | nt | nt
Cc1ccccc1C(=O)NCC(C)NC(=O)c1ccccc1C (stereo unspecified) | 8 | 14* | -1 | 0 | 0 | -2
CCOC(=O)CSc1nc(NCc2ccco2)c2ccccc2n1 | -13 | 15* | -1 | -3 | 1 | -2
CCCn1c(=O)c2c(nc3n2CC(C)CN3Cc2ccccc2)n(C)c1=O (stereo unspecified) | 4 | 4 | 8 | -5 | nt | nt
COC(=O)c1sc(S(=O)(=O)N2CCN(c3ccccc3)CC2)c(C(=O)OC)c1C | 2 | 14* | 6 | 1 | -2 | -6
O=C(CSc1nnc(CNC(=O)c2ccco2)o1)Nc1cccc(Cl)c1 | -11 | 16* | -11 | 1 | -1 | -4
COc1ccccc1-c1ccccc1C1=CC(=O)CC(C)(C)C1=O | 7 | 14* | -6 | 0 | 3 | 1
O=C(O)CCN(Cc1ccccc1)S(=O)(=O)c1ccccc1Cl | 2 | -5 | -8 | -6 | nt | nt
COc1ccc(-n2c(=O)[nH]cc(C(=O)Nc3ccc4c(c3)OCCO4)c2=O)cc1OC | -9 | -2 | -3 | 2 | nt | nt
COC(=O)c1ccc(Cn2ccc3ccc(-c4ccc5ccn(C(=O)c6cccc(OC)c6)c5c4)cc32)cc1 | nt | -4 | nt | -6 | nt | nt
O=C1C=C(N2CCOCC2)c2ccccc2C1=O | 5 | 5 | 1 | 5 | nt | nt

Screens as filed in PubChem BioAssay.
